Measured values published in ChEMBL document CHEMBL4627401, “Structure Optimization of Gatastatin for the Development of γ-Tubulin-Specific Inhibitor” (ACS Med Chem Lett, 2020).
pIC50: −log10 of the molar value. The source made the active and inactive calls. No cut-off for these calls is given here.

What was measured:
HeLa [1] = experiment: Inhibition of gamma-tubulin nucleation in human HeLa cells at 10 uM incubated for 15 mins; format: cell-based
HeLa [2] = experiment: Inhibition of gamma-tubulin nucleation in human HeLa cells at 30 uM incubated for 15 mins; format: cell-based
HeLa [3] = experiment: Inhibition of gamma-tubulin in human HeLa cells assessed as abnormal spindle formation at 30 uM incubated for 24 hrs by immunofluorescence microscopy analysis relative to control; format: cell-based
In short: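 Exponentially growing HeLa cells were treated with 30 μM for 24 h, then spindle morphology was classified as normal bipolar, bipolar with misaligned chromosomes, or multipolar. More than 100 cells were scored per experiment. Mean ± SD, three independent experiments, with DMSO as control.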

Sus scrofa domesticus [4] = species: Sus scrofa domesticus; experiment: Inhibition of porcine brain tubulin polymerization assessed as residual tubulin polymerization at 30 uM in presence of 0.8 M glutamate incubated for 30 mins by SDS-PAGE analysis (reference value: 84.8 +/- 9.9 %)
In short: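 Polymer was separated by ultracentrifugation (200,000g, 10 min, 25 °C), tubulin measured by 10% SDS-PAGE densitometry and expressed as % polymerized. Mean ± SD, three independent experiments.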

Homo sapiens = species: Homo sapiens; experiment: Inhibition of human gamma tubulin assessed as reduction in GTP binding to gamma-tubulin at 50 uM incubated for 15 mins by alpha-[32P]-GTP binding assay
HeLa [5] = experiment: Cytotoxicity against human HeLa cells assessed as reduction in cell viability incubated for 48 hrs by WST8 cells; format: functional, cell-based
In short: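 HeLa cells were exposed to a range of concentrations for 48 h. Growth was read by WST-8 cell counting, and IC50 values were calculated from the resulting curves.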

HeLa [6] = experiment: Induction of microtubule depolymerization in human HeLa cells at 30 uM incubated for 24 hrs by immunofluorescence microscopy; format: functional, cell-based
In short: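 Interphase HeLa cells were treated for 24 h at 30 μM, then the MT network structure was examined by microscopy.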

HeLa [7] = experiment: Cytotoxicity against human HeLa cells assessed as cell viability at 100 uM incubated for 48 hrs by WST8 cells relative to control; format: functional; conditions: read-out: Activity
HeLa [8] = experiment: Induction of microtubule depolymerization in human HeLa cells at 100 nM incubated for 6 hrs by immunofluorescence microscopic method; format: functional, cell-based
Sus scrofa domesticus [9] = species: Sus scrofa domesticus; experiment: Induction of porcine brain tubulin polymerization at 10 uM in presence of 0.2 M glutamate incubated for 30 mins by SDS-PAGE analysis (reference value: 36.3 +/- 8.1 %)
HeLa [10] = experiment: Inhibition of gamma-tubulin nucleation in human HeLa cells at 100 uM incubated for 15 mins; format: cell-based
HeLa [11] = experiment: Inhibition of gamma-tubulin in human HeLa cells assessed as abnormal spindle formation at 1 uM incubated for 24 hrs by immunofluorescence microscopy analysis relative to control; format: cell-based
HeLa [12] = experiment: Inhibition of gamma-tubulin nucleation in human HeLa cells at 0.3 uM incubated for 15 mins; format: cell-based
HeLa [13] = experiment: Inhibition of gamma-tubulin in human HeLa cells assessed as abnormal spindle formation incubated for 24 hrs by immunofluorescence microscopy analysis; format: cell-based

Row | Compound | inhibition (HeLa [1]) | inhibition (HeLa [2]) | inhibition (HeLa [3]) | Activity (Sus scrofa domesticus [4]) [%] | inhibition (Homo sapiens) | pIC50 (HeLa [5]) | Activity (HeLa [6]) | viability at 100 µM (HeLa [7]) [%] | Activity (HeLa [8]) | Activity (Sus scrofa domesticus [9]) [%] | inhibition (HeLa [10]) | inhibition (HeLa [11]) | inhibition (HeLa [12]) | inhibition (HeLa [13])
1 | COc1cc2c(=O)c(-c3cc(OC)c4c(c3OC)OCO4)coc2cc1OCc1ccccc1 | inactive | Active | Active | 69 to 92 | Active | 4.98 | inactive |  |  |  |  |  |  | 
2 | C#CCOc1cc2c(=O)c(-c3cc(OC)c4c(c3OC)OC(C)(C)O4)coc2cc1OCc1ccccc1 |  |  | inactive | 69 to 92 |  | < 4.00 | inactive | 102 |  |  |  |  |  | 
3 | CC(=O)O[C@H]1C(=O)[C@@]2(C)[C@H]([C@H](OC(=O)c3ccccc3)[C@]3(O)C[C@H](OC(=O)[C@H](O)[C@@H](NC(=O)c4ccccc4)c4ccccc4)C(C)=C1C3(C)C)[C@]1(OC(C)=O)CO[C@@H]1C[C@@H]2O |  |  |  |  |  |  |  |  | Active | 91.6 |  |  |  | 
4 | COc1cc2c(=O)c(-c3ccc4c(c3)OCO4)coc2cc1OCc1ccccc1 |  |  | inactive | 69 to 92 |  | < 4.00 | inactive | 101 |  |  | inactive |  |  | 
5 | COc1cc(-c2coc3cc(OCc4ccccc4)c(OCc4ccccc4)cc3c2=O)c(OC)c2c1OCO2 |  | Active |  | 69 to 92 |  | 5.96 | inactive |  |  |  |  | Active |  | 
6 | COc1cc2c(=O)c(-c3cc(OC)c(OC)c(OC)c3OC)coc2cc1OCc1ccccc1 | inactive | Active | 65% | 69 to 92 |  | < 4.00 | inactive | 77.3 |  |  |  |  |  | 
7 | COc1cc2c(c(OC)c1OC)-c1ccc(OC)c(=O)cc1[C@@H](NC(C)=O)CC2 |  |  |  |  |  |  |  |  | Active |  |  |  |  | 
8 | C=CCOc1cc2c(=O)c(-c3cc(OC)c4c(c3OC)OCO4)coc2cc1OCc1ccccc1 |  | Active |  | 69 to 92 |  | 5.00 | inactive |  |  |  |  |  |  | 
9 | C#CCOc1cc2c(=O)c(-c3cc(OC)c4c(c3OC)OCO4)coc2cc1OCc1ccccc1 |  | Active |  | 69 to 92 | Active | 6.10 | inactive |  |  |  |  | Active | Active | Dose-dependent effect
10 | COc1cc(-c2coc3cc(OCc4ccccc4)c(O)cc3c2=O)c(OC)c2c1OCO2 |  | Active |  | 69 to 92 |  | 5.24 | inactive |  |  |  |  |  |  | 
11 | C=CCOc1cc2c(=O)c(-c3cc(OC)c4c(c3OC)OC(C)(C)O4)coc2cc1OCc1ccccc1 |  |  | inactive | 69 to 92 |  | < 4.00 | inactive | 107 |  |  |  |  |  | 
12 | COc1cc(-c2coc3cc(OCc4ccccc4)c(OCc4ccccc4)cc3c2=O)c(OC)c2c1OC(C)(C)O2 |  |  | inactive | 69 to 92 |  | < 4.00 | inactive | 102 |  |  |  |  |  | 
13 | COc1cc(-c2coc3cc(OCc4ccccc4)c(OC4CCCCO4)cc3c2=O)c(OC)c2c1OCO2 (centres undefined) |  |  |  | 69 to 92 |  | < 4.00 | inactive | 99.1 |  |  | inactive |  |  | 
14 | COc1cc(-c2coc3cc(OCc4ccccc4)c(O)cc3c2=O)c(OC)c2c1OC(C)(C)O2 |  |  | inactive | 69 to 92 |  | < 4.89 | inactive |  |  |  |  |  |  | 
15 | COc1cc2c(=O)c(-c3cc(OC)c4c(c3OC)OC(C)(C)O4)coc2cc1OCc1ccccc1 |  |  | inactive | 69 to 92 |  | < 4.00 | inactive | 100 |  |  | inactive |  |  | 
16 | COc1cc(-c2coc3cc(OCc4ccccc4)c(OC4CCCCO4)cc3c2=O)c(OC)c2c1OC(C)(C)O2 (centres undefined) |  |  | inactive | 69 to 92 |  | < 4.00 | inactive | 101 |  |  |  |  |  | 
